Columns and labels:
[1] = organism: Cavia porcellus; test: % inhibition of twitch contraction in electrically stimulated guinea pig ileum preparation; type: functional
Summary of the method: (§1)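 Ileum from male Dunkin-Hartley guinea pigs (300–400 g) in bath at 37 °C bubbled with 95% O2/5% CO2. Tissue suitability checked with acetylcholine 3 μM. Transmural stimulation at 0.2 Hz, 0.3 ms, supramaximal voltage, isotonic recording. Cumulative concentration–response curves over 100 pM–30 μM. Twitch height measured before and after drug. Mean ± SEM from five to six animals.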

[2] = organism: Cavia porcellus; test: Relative inhibitory activity expressed as the percentage of the maximum inhibition by the compound against that of morphine; type: functional
[3] = organism: Cavia porcellus; test: % maximum inhibition is elicited when the response reaches plateau, calculated regarding electrically induced contraction in guinea pig ileum as 100%; type: functional; summary of the method: as §1
[4] = organism: Cavia porcellus; test: % inhibition of twitch contraction at 3 uM in electrically stimulated guinea pig ileum preparation by; type: functional; summary of the method: as §1
[5] = target: Mu-type opioid receptor (Cavia porcellus) (UniProt P97266); test: Relative affinity evaluated for Opioid receptor mu 1
Sequence of Mu-type opioid receptor (Cavia porcellus) (P97266 whole entry): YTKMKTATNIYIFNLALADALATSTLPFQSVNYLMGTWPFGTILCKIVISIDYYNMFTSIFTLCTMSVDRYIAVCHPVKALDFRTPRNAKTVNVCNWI
Summary of the method: (§2)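 From displacement Ki values in guinea pig brain membranes for μ ([3H]DAMGO), δ ([3H]DPDPE) and κ ([3H]U-69593) sites. Ka = 1/Ki. Relative affinity (%) = Ka for the subtype / (Kaμ + Kaδ + Kaκ).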

[6] = target: Mu-type opioid receptor (Cavia porcellus, UniProt P97266); test: Binding affinity using guinea pig brain membrane preparations, towards Opioid receptor mu 1 using [3H]- DAMGO as radioligand
Sequence of Mu-type opioid receptor (P97266 whole entry): as above
Summary of the method: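 Guinea pig whole-brain (minus cerebellum) membranes in 50 mM Tris-HCl pH 7.4 with 1 nM radioligand. [3H]DPDPE incubated 2 h and [3H]DAMGO 1.5 h, both at 25 °C. Nonspecific binding defined with 1 μM naltrindole (DPDPE) or 1 μM DAMGO (DAMGO). GF/B filtration, scintillation counting. 6–9 inhibitor concentrations; Ki by Cheng–Prusoff, given as pKi. 3–5 curves, each in triplicate.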

[7] = target: Kappa-type opioid receptor (Cavia porcellus, UniProt P41144); test: Binding affinity using guinea pig brain membrane preparations, towards Opioid receptor kappa 1 using [3H]- U-69,593 as radioligand
Sequence of Kappa-type opioid receptor (P41144 whole entry): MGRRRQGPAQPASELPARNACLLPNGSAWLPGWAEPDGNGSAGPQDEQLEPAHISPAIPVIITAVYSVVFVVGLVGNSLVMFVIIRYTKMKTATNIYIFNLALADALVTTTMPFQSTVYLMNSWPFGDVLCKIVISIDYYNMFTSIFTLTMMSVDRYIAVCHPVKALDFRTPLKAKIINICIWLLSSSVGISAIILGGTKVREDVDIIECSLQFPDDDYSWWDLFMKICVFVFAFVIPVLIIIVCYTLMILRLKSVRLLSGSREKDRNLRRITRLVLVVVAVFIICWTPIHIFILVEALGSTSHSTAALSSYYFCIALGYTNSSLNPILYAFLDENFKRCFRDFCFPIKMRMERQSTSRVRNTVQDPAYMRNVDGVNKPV

[8] = system: Delta-type opioid receptor; test: Relative affinity evaluated for Opioid receptor delta 1; conditions: Cavia porcellus; summary of the method: as §2
[9] = organism: Cavia porcellus; test: activity evaluated by its ability to inhibit the electrically induced twitch contraction in guinea pig ileum, which is reversed by naloxone (300 nM)(P < 0.01); type: functional; summary of the method: as §1
[10] = organism: Cavia porcellus; test: Relative potency expressed as the percentage of the pD2 value against that of morphine; type: functional
[11] = organism: Cavia porcellus; test: activity evaluated by its ability to inhibit the electrically induced twitch contraction in guinea pig ileum, which is reversed by naloxone (300 nM); type: functional; summary of the method: as §1
[12] = organism: Cavia porcellus; test: % maximum inhibition is elicited when the response reaches plateau, calculated regarding electrically induced contraction in guinea pig ileum as 100% (P < 0.001); type: functional; summary of the method: as §1
[13] = organism: Cavia porcellus; test: % maximum inhibition is elicited when the response reaches plateau, calculated regarding electrically induced contraction in guinea pig ileum as 100%(P < 0.001); type: functional; summary of the method: as §1
[14] = organism: Cavia porcellus; test: activity evaluated by its ability to inhibit the electrically induced twitch contraction in guinea pig ileum, which is reversed by naloxone (300 nM)(P < 0.001); type: functional; summary of the method: as §1
[15] = organism: Cavia porcellus; test: activity evaluated by its ability to inhibit the electrically induced twitch contraction in guinea pig ileum, which is reversed by naloxone (300 nM) (P < 0.001); type: functional; summary of the method: as §1

## CN1CC[C@]23c4c5ccc(O)c4O[C@H]2[C@@H](O)C=C[C@H]3[C@H]1C5 [MORPHINE]
[1]
  Contraction: 27.4%
[2]
  Inhibition: 100%
[3]
  Inhibition: 87.2%

## COc1ccc(CCN(C)CCCC(C#N)(c2ccc(OC)c(OC)c2)C(C)C)cc1OC (configuration not stated)
[4]
  Contraction: 6.8%

## CC[C@@H]1C[N+]2([O-])CCc3c([nH]c4cccc(OC)c34)[C@@H]2C[C@@H]1/C(=C\OC)C(=O)OC (some centres not stated)
[3]
  Inhibition: -123.5%

## CC[C@@H]1CN2CCc3c([nH]c4cccc(OC)c34)[C@@H]2C[C@@H]1/C(=C\OC)C(=O)OC
[5]
  Relative affinity: 88.7%
[2]
  Inhibition: 95%
[6]
  Ki: 7.24 nM
[7]
  Ki: 1100 nM
[8]
  Relative affinity: 10.7%
[3]
  Inhibition: 83.1%
[9]
  pD2: 6.59
[10]
  Relative potency: 26%

## CC[C@@H]1CN2CCc3c([nH]c4cccc(OC(C)=O)c34)[C@@H]2C[C@@H]1/C(=C\OC)C(=O)OC
[11]
  pD2: 5.39
[2]
  Inhibition: 38%
[12]
  Inhibition: 33.2%
[10]
  Relative potency: 2%

## CCO[C@]12CCN3C[C@@H](CC)[C@@H](/C(=C\OC)C(=O)OC)C[C@H]3C1=Nc1cccc(OC)c12
[2]
  Inhibition: 26%
[13]
  Inhibition: 22.9%
[14]
  pD2: 5.29
[10]
  Relative potency: 1%

## CC[C@@H]1CN2CC[C@]3(Nc4cccc(OC)c4C3=O)[C@@H]2C[C@@H]1/C(=C\OC)C(=O)OC
[5]
  Relative affinity: 97.1%
[2]
  Inhibition: 96%
[6]
  Ki: 0.0871 nM
[15]
  pD2: 8.71
[7]
  Ki: 79.4 nM
[8]
  Relative affinity: 2.8%
[3]
  Inhibition: 83.5%
[10]
  Relative potency: 3467%

## CC[C@@H]1CN2CCc3c([nH]c4cccc(OC)c34)[C@H]2C[C@@H]1/C(=C/OC)C(=O)OC
[2]
  Inhibition: 101%
[3]
  Inhibition: 85.9%
[14]
  pD2: 5.4
[10]
  Relative potency: 2%

## CC[C@@H]1CN2CC[C@@]3(OC(C)=O)C(=Nc4cccc(OC)c43)[C@@H]2C[C@@H]1/C(=C\OC)C(=O)OC
[2]
  Inhibition: 15%
[9]
  pD2: 6.5
[12]
  Inhibition: 13.4%
[10]
  Relative potency: 21%
